Data reported in ChEMBL document CHEMBL4033704, “Discovery, synthesis, and structure-activity relations of 3,4-dihydro-1H-spiro(naphthalene-2,2'-piperidin)-1-ones as potassium-competitive acid blockers” (Bioorg Med Chem, 2017).

What was measured:
[1] = Inhibition of potassium-stimulated hydrogen potassium ATPase in pig gastric mucosal microsomal fraction assessed as reduction in liberated inorganic phosphate level after 30 mins in presence of KCl by malachite green staining based colorimetric method; set-up: species or system Sus scrofa
Method in brief: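 Gastric mucosal microsomal fraction prepared from pig stomach; assay run at pH 6.5. Inhibition expressed as percent of K⁺-stimulated H⁺,K⁺-ATPase activity in control. IC50 obtained by sigmoidal dose-response fitting.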

[2] = AUC (0 to 24 hrs) in Jcl:Sprague-Dawley rat plasma at 0.2 mg/kg, iv by LC/MS/MS analysis; format: ADME, organism-based; set-up: time < 24 hr, dose 0.2 mg/kg, route intravenous
Method in brief: (§1)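 Rats dosed intravenously at 0.2 mg/kg, given as free compound. Blood and stomach sampled 10 min, 1, 4 and 24 h after dosing. Compound levels measured by LC/MS/MS. AUC0-24h calculated from these four time points (plasma ng·h/mL, stomach ng·h/g).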

Rattus norvegicus [3] = assay: Inhibition of histamine-stimulated gastric acid secretion in Jcl:Sprague-Dawley rat at 1 mg/kg, iv pretreated for 3 mins followed by histamine.2HCl stimulation measured after 3 hrs by titration method relative to control; format: functional
Method in brief: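 Anesthetized rats given compound intravenously at 1, 3 or 10 mg/kg, then histamine. Gastric contents collected and centrifuged at 3000 rpm for 10 min; volume measured. Acid concentration determined by automatic titration to pH 7.0 with 0.1 mol/L NaOH. Total acid output over 3 h (μEq/3 h) compared against vehicle to give percent inhibition.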

[4] = Inhibition of sodium and potassium-activated sodium potassium ATPase in porcine cerebral cortex assessed as reduction in liberated inorganic phosphate level after 30 mins in presence of sodium and potassium by malachite green staining based colorimetric method; set-up: species or system Sus scrofa
Stomach = assay: AUC (0 to 24 hrs) in Jcl:Sprague-Dawley rat stomach at 0.2 mg/kg, iv by LC/MS/MS analysis; format: ADME, organism-based; set-up: dose 0.2 mg/kg, time < 24 hr, route intravenous; conditions: in vivo; method in brief: as §1
Rattus norvegicus [5] = assay: Inhibition of histamine-induced acid secretion in rat assessed as increase in pH of gastric perfusate at 3 mg/kg, iv measured after 5 hrs; format: functional
Method in brief: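 Anesthetized rats given intravenous infusion of histamine 2HCl via cervical vein at 8 mg/kg/h; gastric perfusate pH monitored. Once pH stabilized, test compound or vehicle given intravenously. Perfusate pH then recorded for 5 h after dosing.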

[6] = Lipophilicity, log D of the compound; format: physicochemical; conditions: octanol/water
Rattus norvegicus [7] = assay: Inhibition of histamine-stimulated gastric acid secretion in Jcl:Sprague-Dawley rat at 10 mg/kg, iv pretreated for 3 mins followed by histamine.2HCl stimulation measured after 3 hrs by titration method relative to control; format: functional
Sus scrofa = species: Sus scrofa; assay: Selectivity ratio of IC50 for sodium and potassium-activated sodium potassium ATPase in porcine cerebral cortex to IC50 for potassium-stimulated hydrogen potassium ATPase in pig gastric mucosal microsomal fraction

Row | SMILES | IC50 [1] [nM] | also measured
1 | COc1ccc2c(c1)CCC1(CCCCN1CC(=O)c1ccccc1)C2=O (configuration not stated) | > 10000 | –
2 | COc1cccc(CCN2CCCC[C@@]23CCc2cc(OC)ccc2C3=O)c1 | 1100 | –
3 | COc1ccc2c(c1)CC[C@]1(CCCCN1CCc1ccc(F)cc1)C2=O | > 10000 | –
4 | COc1ccc2c(c1)CC[C@]1(CCCCN1CCc1ccccc1C)C2=O | > 10000 | –
5 | COc1ccc2c(c1)CCC1(CCCCN1C(=O)Cc1ccccc1)C2=O (configuration not stated) | > 10000 | –
6 | COc1ccc2c(c1)CCC1(CCCCN1c1ccccc1)C2=O (configuration not stated) | > 10000 | –
7 | COc1ccc2c(c1)CCC1(CCCCN1Cc1ccccc1)C2=O (configuration not stated) | > 10000 | –
8 | COc1ccc2c(c1)CC[C@@]1(CCCCN1CCc1cccc(F)c1)C2=O | 370 | –
9 | O=C1c2ccccc2CCC12CCCCN2CCc1ccccc1 (configuration not stated) | 1000 | –
10 | COc1ccc2c(c1)CCC1(CCCCN1CCCCc1ccccc1)C2=O (configuration not stated) | > 10000 | –
11 | O=C1c2cccc3[nH]cc(c23)CC12CCCCN2CCc1ccccc1 (configuration not stated) | 1600 | AUC(0-t) at 24 h [2]: 71 ng·h/mL; inhibition in vivo at 10 mg/kg (Rattus norvegicus [7]): 71%; IC50 [4]: > 10000 nM; AUC (Stomach): 1171 ng·h/g; Ratio IC50 (Sus scrofa): > 100
12 | COc1ccc2c(c1)CCC1(CCCCN1CC(C)c1ccccc1)C2=O (configuration not stated) | 300 | –
13 | Cc1ccccc1CCN1CCCCC12CCc1cc(C#N)ccc1C2=O (racemic) | > 10000 | –
14 | COc1cccc2c1CCC1(CCCCN1CCc1ccccc1C)C2=O (configuration not stated) | 300 | –
15 | Cc1ccccc1CCN1CCCCC12CCc1cc(-c3ccccc3)ccc1C2=O (racemic) | > 10000 | –
16 | Cc1ccccc1CCN1CCCCC12CCc1ccccc1C2=O (racemic) | 290 | –
17 | COc1ccc2c(c1)CCC1(CCCCN1CCCc1ccccc1)C2=O (configuration not stated) | 890 | –
18 | COc1ccc(CCN2CCCC[C@@]23CCc2cc(OC)ccc2C3=O)cc1 | 1800 | –
19 | CC(=O)Nc1ccc2c(c1)CC[C@]1(CCCCN1CCc1ccccc1C)C2=O | > 10000 | –

The remaining compounds from weak to strong by IC50 [1], led by results:

Row | IC50 [1] [nM] | SMILES | also measured
20 | 290 | COc1ccc2c(c1)CCC1(CCCCN1CCc1ccccc1)C2=O (configuration not stated) | –
21 | 290 | COc1cccc2c1C(=O)C1(CCCCN1CCc1ccccc1C)CC2 (configuration not stated) | –
22 | 270 | COc1ccc2c(c1)C(=O)C1(CCCCN1CCc1ccccc1C)CC2 (racemic) | –
23 | 170 | COc1ccc2c(c1)CCC1(CCCCN1CCc1ccccc1Cl)C2=O (configuration not stated) | –
24 | 160 | COc1ccc2c(c1)CC[C@@]1(CCCCN1CCc1ccccc1F)C2=O | –
25 | 140 | COc1ccc2c(c1)CCC1(CCCCN1CCc1c(C)cc(C)cc1C)C2=O (configuration not stated) | –
26 | 87 | COc1ccc2c(c1)CCC1(CCCCN1CCc1ccc(F)cc1)C2=O (configuration not stated) | –
27 | 83 | COc1ccc2c(c1)CC[C@@]1(CCCCN1CCc1ccccc1OC)C2=O | –
28 | 82 | COc1ccc2c(c1)CCC1(CCCCN1CCc1ccccc1C)C2=O (configuration not stated) | –
29 | 64 | COc1ccc2c(c1)CC[C@@]1(CCCCN1CCc1ccc(F)cc1)C2=O | –
30 | 57 | COc1ccc2c(c1)CCC1(CCCCN1CCc1ccc(F)cc1C)C2=O (configuration not stated) | –
31 | 46 | COc1ccc2c(c1)CC[C@@]1(CCCCN1CCc1ccccc1C)C2=O.Cl | AUC(0-t) at 24 h [2]: 74 ng·h/mL; inhibition in vivo at 1 mg/kg (Rattus norvegicus [3]): 87%; IC50 [4]: > 10000 nM; AUC (Stomach): 3035 ng·h/g
32 | 45 | CC(=O)Nc1ccc2c(c1)CCC1(CCCCN1CCc1ccccc1C)C2=O (racemic) | –
33 | 31 | CC(=O)Nc1ccc2c(c1)CC[C@@]1(CCCCN1CCc1ccccc1C)C2=O | pH (Rattus norvegicus [5]): 6; logD [6]: 3.56; AUC(0-t) at 24 h [2]: 68 ng·h/mL; inhibition in vivo at 1 mg/kg (Rattus norvegicus [3]): 95%; AUC (Stomach): 15131 ng·h/g
